Data: ChEMBL document CHEMBL1154279, “Cytotoxic compounds from the stems of Cinnamomum tenuifolium” (J Nat Prod, 2009)
Calls of active or inactive are those of the source. The rule behind the calls is not given here.

Columns and labels:
DU-145 [1] = experiment: Cell cycle arrest in human DU145 cells assessed as accumulation of cells at G1 phase at 100 uM after 72 hrs using propidium iodide stain by flow cytometry; assay type: functional
Summary of the method: (§1)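 DU145 cells treated with 1, 5, 10 or 100 µM for 24 or 72 h; vehicle 1% DMSO in water. Adherent and floating cells pooled, fixed in PBS-MeOH (1:2) at 4 °C for at least 18 h, then stained 30 min at room temperature in the dark with propidium iodide 50 µg/mL plus RNase A 50 µg/mL. Flow cytometry, excitation 488 nm, emission above 580 nm, doublets gated out. Sub-G1 region taken as DNA damage; at least three runs.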

DU-145 [2] = experiment: Cell cycle arrest in human DU145 cells assessed as accumulation of cells at G1 phase at 10 uM after 24 hrs using propidium iodide stain by flow cytometry; assay type: functional; summary of the method: as §1
DU-145 [3] = experiment: Cell cycle arrest in human DU145 cells assessed as accumulation of cells at S phase at 100 uM after 24 hrs using propidium iodide stain by flow cytometry; assay type: functional; summary of the method: as §1
DU-145 [4] = experiment: Antiproliferative activity in human DU145 cells at 10 uM after 24 hrs by XTT assay in the presence of Ac-LEHD-CMK; assay type: functional, cell-based
Summary of the method: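 DU145 cells pretreated 60 min with 50 µM Ac-DEVD-CMK or 50 µM Ac-LEHD-CMK, then exposed to 10 µM compound for 24 h (vehicle 1% DMSO in water). Proliferation read by XTT: labeling mixture added for 4 h at 37 °C, OD 450 nm (reference 650 nm) versus control wells; mean ± SE of three experiments.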

DU-145 [5] = experiment: Induction of apoptosis in human DU145 cells assessed as formation of granulation of nucleus after 24 hrs by Hoechst 33342 stainig; assay type: functional, cell-based
Summary of the method: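 DU145 cells exposed to 1 and 100 µM for 24 h, vehicle 1% DMSO. Fixed in 3.7% paraformaldehyde, stained with Hoechst 33342 (5 µg/mL) at 37 °C for 1 h and examined by fluorescence microscopy. Cells with reduced nuclear size, chromatin condensation or nuclear fragmentation scored as apoptotic.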

DU-145 [6] = experiment: Cell cycle arrest in human DU145 cells assessed as accumulation of cells at sub-G1 phase at 100 uM after 72 hrs using propidium iodide stain by flow cytometry; assay type: functional; summary of the method: as §1
DU-145 [7] = experiment: Induction of apoptosis in human DU145 cells assessed as caspase3 activation at 10 uM by ELISA; assay type: functional, cell-based
Summary of the method: (§2)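 DU145 cells treated with 10 µM for 1, 3, 6, 12 and 24 h and lysed. Lysate (60 µg) incubated with Ac-DEVD-pNA or Ac-LEHD-pNA in PIPES buffer pH 7.2 at 37 °C for 1 h in the dark. pNA release read at 405 nm and expressed as percent change against untreated control.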

DU-145 [8] = experiment: Cell cycle arrest in human DU145 cells assessed as accumulation of cells at G1 phase at 5 uM after 72 hrs using propidium iodide stain by flow cytometry; assay type: functional; summary of the method: as §1
DU-145 [9] = experiment: Cell cycle arrest in human DU145 cells assessed as accumulation of cells at G1 phase at 1 uM after 24 hrs using propidium iodide stain by flow cytometry; assay type: functional; summary of the method: as §1
DU-145 [10] = experiment: Cell cycle arrest in human DU145 cells assessed as accumulation of cells at S phase at 1 uM after 72 hrs using propidium iodide stain by flow cytometry; assay type: functional; summary of the method: as §1
DU-145 [11] = experiment: Cytotoxicity against human DU145 cells at 100 uM after 72 hrs by XTT assay; assay type: functional, cell-based
Summary of the method: (§3)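 Prostate cancer cells in RPMI-1640 with 10% FBS, 37 °C, 5% CO2, grown to 70–80% confluence and treated at 0.1–100 µM for 24, 48 and 72 h. XTT labeling for 4 h at 37 °C, absorbance 450 nm (reference 650 nm) against control wells. IC50 derived from the mean of eight wells; taxol and cisplatin served as positive controls.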

DU-145 [12] = experiment: Cell cycle arrest in human DU145 cells assessed as accumulation of cells at sub-G1 phase at 10 uM after 72 hrs using propidium iodide stain by flow cytometry; assay type: functional; summary of the method: as §1
DU-145 [13] = experiment: Induction of apoptosis in human DU145 cells assessed as caspase9 activation by ELISA; assay type: functional, cell-based; details: TDE = time-dependent effect; summary of the method: as §2
DU-145 [14] = experiment: Cell cycle arrest in human DU145 cells assessed as accumulation of cells at G2/M phase at 100 uM after 72 hrs using propidium iodide stain by flow cytometry; assay type: functional; summary of the method: as §1
DU-145 [15] = experiment: Induction of apoptosis in human DU145 cells assessed as caspase9 activation after 24 hrs by ELISA; assay type: functional, cell-based; details: TDE = time-dependent effect; summary of the method: as §2
DU-145 [16] = experiment: Cell cycle arrest in human DU145 cells assessed as accumulation of cells at G2/M phase at 10 uM after 72 hrs using propidium iodide stain by flow cytometry; assay type: functional; summary of the method: as §1
DU-145 [17] = experiment: Cell cycle arrest in human DU145 cells assessed as accumulation of cells at G1 phase at 5 uM after 24 hrs using propidium iodide stain by flow cytometry; assay type: functional; summary of the method: as §1
DU-145 [18] = experiment: Cytotoxicity against human DU145 cells at 100 uM after 72 hrs by Trypan blue dye exclusion test; assay type: functional, cell-based
Summary of the method: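 DU145 cells (1 × 10^5 per 60 mm dish) treated the following day with 1–100 µM for 24, 48 and 72 h. Cells harvested, washed twice with PBS and stained with trypan blue; unstained viable cells counted by microscope with a hemocytometer. Mean ± SE.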

DU-145 [19] = experiment: Cell cycle arrest in human DU145 cells assessed as accumulation of cells at sub-G1 phase at 1 uM after 24 hrs using propidium iodide stain by flow cytometry; assay type: functional; summary of the method: as §1
DU-145 [20] = experiment: Increase of intracellular hydrogen peroxide and or peroxide in human DU145 cells at 50 uM after 24 hrs by DCFH-DA assay relative to control; assay type: functional
Summary of the method: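 DU145 cells (1 × 10^4 per well) treated with 1, 10 or 50 µM for 6–24 h, then loaded with 10 µM DCFH-DA in serum-free medium for 30 min at 37 °C in the dark. DCF fluorescence read by spectrofluorimeter (ex 495, em 530 nm) within 15 min; five experiments.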

DU-145 [21] = experiment: Cell cycle arrest in human DU145 cells assessed as accumulation of cells at sub-G1 phase at 5 uM after 72 hrs using propidium iodide stain by flow cytometry; assay type: functional; summary of the method: as §1
DU-145 [22] = experiment: Cell cycle arrest in human DU145 cells assessed as accumulation of cells at G2/M phase at 1 uM after 24 hrs using propidium iodide stain by flow cytometry; assay type: functional; summary of the method: as §1
LNCaP = experiment: Cytotoxicity against human LNCAP cells after 72 hrs by XTT assay; assay type: functional, cell-based; details: 24 h, in the assay text read “after 24 hrs” for “after 72 hrs”; summary of the method: as §3
DU-145 [23] = experiment: Cell cycle arrest in human DU145 cells assessed as accumulation of cells at G1 phase at 1 uM after 72 hrs using propidium iodide stain by flow cytometry; assay type: functional; summary of the method: as §1
DU-145 [24] = experiment: Cell cycle arrest in human DU145 cells assessed as accumulation of cells at G2/M phase at 5 uM after 24 hrs using propidium iodide stain by flow cytometry; assay type: functional; summary of the method: as §1

`CCCCCCCCCCCCCCCCCCCCCCCC/C=C(/C(=O)OC)[C@@H](O)C(C)=O` [SECOTENUIFOLIDE A] was tested, and the Activity (DU-145 [1]) was 28.57%, the Activity (DU-145 [2]) was 36.97% and the Activity (DU-145 [3]) was 10.04%. The Activity (DU-145 [4]) was “inactive”, the Activity (DU-145 [5]) was “Active” and the Activity (DU-145 [6]) was 32.57%. The Activity (DU-145 [7]) was “Active”, the Activity (DU-145 [8]) was 48.96% and the Activity (DU-145 [9]) was 44.45%. The Activity (DU-145 [10]) was 2.88%, the Activity (DU-145 [11]) was “Active” and the Activity (DU-145 [12]) was 16.18%. The Activity (DU-145 [13]) was “tde”, the Activity (DU-145 [14]) was 30% and the Activity (DU-145 [15]) was “tde”. For the same compound, the Activity (DU-145 [16]) was 30.83%, the Activity (DU-145 [17]) was 34.96% and the Activity (DU-145 [18]) was “Active”. The Activity (DU-145 [19]) was 6.56%, the “fold change (FC)” value (DU-145 [20]) was 2.5 and the Activity (DU-145 [21]) was 14.24%. It also gave an Activity (DU-145 [22]) of 43.3%, an EC50 (LNCaP) of under 7 µM and an IC50 (LNCaP) of 6.76 µM. The Activity (DU-145 [23]) was 53.11% and the Activity (DU-145 [24]) was 37.88%.
